Screening data as filed in PubChem BioAssay.
In the library only some 1.8% were active in any assay of this set; here they are far more common.
CHRM4 antagonist: antagonists of human muscarinic M4 receptor (CHRM4). CHO-hM4 cells, ACh EC80, Fluo-8 calcium fluorescence. inhibition, % at 3 µM. 360,000 tested, 0.73% active;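 active = inhibition above its plate's cutoff, the mean inhibition of sample wells plus 3 SD, cut at about 27% in these data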
CHRM4 PAM: potentiates acetylcholine response at human M4 receptor; P08173; CHO-K1 hM4/Gqi5, Fluo-8 calcium fluorescence, ACh EC20; 0% = ACh EC20, 100% = maximal ACh; 360,000 tested, 0.4% active; AID 624126; activation, % at 3 µM;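 active = activation above its plate's cutoff, the mean activation of sample wells plus 3 SD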
CHRM5 agonist: agonists of human muscarinic M5 receptor (CHRM5) | P08912 | CHO-K1 hM5 cells, Fluo-8 calcium fluorescence; 0% DMSO wells, 100% maximal acetylcholine response | activation, % at 3 µM | 360,000 tested, 0.19% active;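 active = activation above the run's mean over test compounds plus 3 SD, cut at about 23% in these data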;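 also: signal is peak over basal fluorescence ratio across the kinetic read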
Target sequence (P08912 whole entry, looked up): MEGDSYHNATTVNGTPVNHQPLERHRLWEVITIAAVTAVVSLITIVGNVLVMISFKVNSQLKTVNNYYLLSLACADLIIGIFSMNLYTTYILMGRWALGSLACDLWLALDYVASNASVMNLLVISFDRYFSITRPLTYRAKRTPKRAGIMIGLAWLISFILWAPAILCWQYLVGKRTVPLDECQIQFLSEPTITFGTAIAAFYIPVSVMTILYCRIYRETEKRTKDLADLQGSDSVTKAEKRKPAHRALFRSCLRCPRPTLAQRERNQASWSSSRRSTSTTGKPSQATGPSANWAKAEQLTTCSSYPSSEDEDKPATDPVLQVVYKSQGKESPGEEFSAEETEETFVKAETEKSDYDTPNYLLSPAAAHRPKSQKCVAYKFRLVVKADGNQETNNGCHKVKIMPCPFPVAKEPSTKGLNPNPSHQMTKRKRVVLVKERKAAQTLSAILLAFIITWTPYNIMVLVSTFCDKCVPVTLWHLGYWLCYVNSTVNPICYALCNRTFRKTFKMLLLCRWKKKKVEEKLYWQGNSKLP
M4 ag: agonists of human muscarinic M4 receptor (CHRM4) | P08173 | 360,000 tested, 0.14% active | AID 624127 | activation, % at 3 µM | CHO-K1 hM4/Gqi5, Fluo-8 calcium fluorescence; vehicle 0%, full acetylcholine response 100%;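 active = activation above the run mean over all test wells plus 3 SD, cut at about 32% in these data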;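 also: peak over basal fluorescence ratio per well then scaled between controls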
CHRM5 PAM: CHRM5 positive allosteric modulation | CHO-K1 hM5, Fluo-8 calcium, ACh EC20 PAM; 0% = ACh EC20, 100% = ACh EC100 | activation, % at 3 µM | 360,000 tested, 0.3% active | AID 624038;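 active = activation above the run cutoff, the mean activation of all test compounds plus 3 SD, cut at about 18% in these data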
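system = human M5 receptor in CHO-K1 cells | reagent = EC20 acetylcholine as agonist stimulus | compound dosing = single-point, 3 µM nominal | incubation = Fluo-8 loading 80 min at 37 °C plus 30 min room temperature | detection = Fluo-8 calcium dye fluorescence, kinetic read | benchmarks = low control EC20 acetylcholine (0%), high control EC100 acetylcholine (100%)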
CHRM5 antagonist: antagonists of human muscarinic M5 receptor (CHRM5); CHO-hM5 cells, Fluo-8 calcium fluorescence, ACh EC80; inhibition, % at 3 µM; 360,000 tested, 0.59% active; AID 624040;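 active = inhibition above a per-plate cutoff, the mean of that plate's test compounds plus 3 SD, cut at about 27% in these data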
Each line names hits and unclear results; the compound was inactive in the other large screens; ! = a repeat was not active.

COc1ccc(CCNC(=O)COC(=O)c2ccccn2)cc1	none
CCN(CC)S(=O)(=O)c1ccc(N2CCN(c3ccccc3OC)CC2)c(N)c1	CHRM5 antagonist 30
CCCCNc1nc(NCc2ccccc2)nc2ccccc12	CHRM4 antagonist 90, CHRM5 agonist 80, M4 ag 105, CHRM5 antagonist 82
O=C(NCc1ccco1)c1cccc(NS(=O)(=O)c2cccc(F)c2)c1	none
C/C(=N\NC(=O)c1ccc2c(c1)OCO2)c1ccc(C(=O)O)s1	CHRM5 antagonist 28.0
COCCCN1C(=O)C(CC(=O)NC(c2ccccc2)c2ccccc2)CC(C(=O)N(C(C)C)C(C)C)=C1C (configuration not stated)	none
CCCCCCCCOc1ccc(C(=O)O)cc1	CHRM4 PAM 22.0
Cc1cccc(CN2C(=O)/C(=C\c3ccc(C(=O)NCCN4CCOCC4)cc3)Sc3ccccc32)c1	CHRM5 antagonist 31
CC(C)CC(NC(=O)c1ccccc1NC(=O)c1ccccc1)C(=O)O (configuration not stated)	none
CCN(CC)CC(C)(C)C(=O)/C=C/c1ccc(/C=C/C(=O)C(C)(C)CN(CC)CC)cc1	CHRM4 antagonist 42
Cc1ccc(OCCCCNC(C)(C)C)c([N+](=O)[O-])c1	CHRM5 antagonist 27
CC(=NNC(=S)N1CCN(c2ccccn2)CC1)c1ccccn1	none
N#CC(C#N)=C1C=C2C=C(N3CCCCCC3)CCC2CC1 (configuration not stated)	CHRM4 antagonist 96.0, CHRM5 agonist active, M4 ag 745.9, CHRM5 antagonist 103.1
CC(C)CNC(=S)NNC(=O)c1ccco1	CHRM4 PAM 37.9
CCN1CCC(NC(=O)Nc2cc(Cl)ccc2OC)CC1	none
Cc1ccc(C)c(-n2cc[nH]c2=S)c1	none
O=C(CN1CCN(c2ccccn2)CC1)N1c2ccccc2Sc2ccc(C(F)(F)F)cc21	none
Cc1cc2nc(CCN(C(=S)NCC(C)C)C3CCCC3)[nH]c2cc1C	none
N=C1/C(=C\c2coc3ccc(O)cc3c2=O)C(=O)N=C2SC=CN12	CHRM5 agonist 65, M4 ag 50
CCC1CCCCN1CCCNC(=O)c1cn(CC)c2ccc(S(=O)(=O)N3CCc4ccccc4C3)cc2c1=O (configuration not stated)	CHRM4 antagonist 31
O=C(Nc1ccccn1)C1CCCN1S(=O)(=O)c1ccc(Cl)cc1 (configuration not stated)	none
CCn1c(C)nc2cc(NC(=O)Nc3cccc(C(C)=O)c3)ccc21	none
CCOCc1nc(N)nc(N)c1-c1cccc(Cl)c1	none
Cc1ccc(C(=O)OCN2C(=O)c3ccccc3C2=O)o1	CHRM4 PAM 22
N#CCC(=O)Nc1ccc(C(=O)OCC(=O)Nc2ccccc2Sc2ccccc2)cc1	CHRM5 antagonist 27.9
O=C(Nc1cccc(Br)c1)Oc1cccc2cccnc12	CHRM5 antagonist 34
CNC(=S)Nc1ccc(C(N)=O)cc1	none
O=C1c2cccc3c(O)ccc(c23)C(=O)N1Cc1ccco1	CHRM4 antagonist 28, CHRM5 agonist 26, M4 ag 99
COc1ccc(/C=N/NC(=O)c2cccc3ccccc23)c(OC)c1OC	none
Cc1cccc(C(=O)NC(=S)NNC(=O)COc2c(C)cccc2C)c1	CHRM4 PAM 22.9
O=C(CNc1ccccc1)N/N=C/c1ccc2c(c1)OCCO2	none
Cc1ccc(OCCCN2CCC(C(O)(c3ccccc3)c3ccccc3)CC2)cc1	CHRM4 antagonist 62, CHRM5 antagonist 77
COc1ccccc1NC(=O)N(C)C[C@H]1OCc2cnnn2CCCC(=O)N([C@@H](C)CO)C[C@H]1C	none
CCOC(=O)CC(=O)Nc1ccccc1C(=O)O	CHRM4 PAM 25
CC(SCC(=O)Nc1ccc(F)cc1)c1nc2ccccc2c(=O)[nH]1 (configuration not stated)	CHRM5 PAM 22
CCOC(=O)N1CCC(N2CCN(CCC(C)C)C(CCO)C2)CC1 (configuration not stated)	CHRM4 antagonist 63
O=S(=O)(c1ccc(NC(=S)Nc2ccccc2)cc1)N1CCOCC1	CHRM4 PAM 29, CHRM5 PAM 24
COc1ccccc1OC(=O)CCN1c2ccccc2Sc2ccccc21	none
O=C(NCc1ccco1)C1c2ccccc2Oc2ccccc21	CHRM4 antagonist 27
Cc1c(Cl)cccc1NC(=S)NC1CCN(C(C)C)CC1	none
O=C(Nc1ccccc1C(=O)O)c1ccc(Br)o1	none
CN1CCN(c2ncnc3c2ncn3[C@H]2CN(Cc3ccc(C(=O)O)cc3)C[C@@H](CO)O2)CC1	CHRM4 PAM 18
O=c1oc2ccccc2n1CCCCCn1c(=O)oc2ccccc21	none
CC(C)OC(=O)c1ccc2nc3ccccc3nc2c1	none
O=C(O)c1cnn(-c2nc(-c3ccc(F)cc3)cs2)c1C(F)(F)F	CHRM4 PAM 23
CCNS(=O)(=O)c1ccc(CCC(=O)Nc2cc(Cl)ccc2Oc2ccccc2)cc1	CHRM4 antagonist 28
Fc1ccc(COc2ccc(Cl)cc2/C=N/Nc2nc(N3CCCC3)nc(N3CCCC3)n2)cc1	M4 ag 34.1
CCc1cc(C(=O)OC)c(NC(=O)c2ccoc2C)s1	none
CCOc1ccc(NC(=O)C2CCCN2S(=O)(=O)c2ccc(OCC)cc2)cc1 (configuration not stated)	none
Cc1nc2ccccc2n1CC(=O)NCCN1CCOCC1	CHRM4 antagonist 32.3
CCCc1nc2sc3c(c2c(=O)[nH]1)CCCC3	CHRM5 PAM 18
CC1CCC2(CC1)NC(=O)N(NC(=O)c1cc3ccccc3o1)C2=O (configuration not stated)	none
O=C(NNc1ccc(F)cc1F)c1c(F)cccc1Cl	none
O=[N+]([O-])c1ccc(S(=O)(=O)c2cccc(C(F)(F)F)c2)nc1	CHRM4 antagonist 45.6
CCOC(CNC(=O)c1ccc2c(c1)ncn2-c1cccc(F)c1)OCC	CHRM5 antagonist 28
O=C(O)c1ccc2c(c1)C(=O)N(CCC1=CCCCC1)C2=O	none
CC(C)(C)c1nnc(NC(=O)Nc2ccc(Cl)cc2)s1	none
CC1Cc2cc(C3(O)C(=O)c4ccccc4C3=O)ccc2N1 (configuration not stated)	CHRM4 antagonist 31
